# Results from ChEMBL document CHEMBL1143122, “Novel analogs of D-e-MAPP and B13. Part 1: synthesis and evaluation as potential anticancer agents” (Bioorg Med Chem, 2008).
# What was measured:
# LOX IMVI = test: Antiproliferative activity against human LOXIMVI cells after 48 hrs; format: functional
# How it was run: (§1)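 NCI 60-cell screen. Cells were grown in RPMI 1640 with 5% FBS and 2 mM L-glutamine, then plated at 5,000–40,000 cells/well according to doubling time and preincubated for 24 h at 37 °C in 5% CO2. Compounds were dissolved in DMSO at 400× the top final concentration and tested at five 10-fold dilutions from 10−4 to 10−8 M for 48 h. Growth was read spectrophotometrically; GI50 is 50% net protein reduction.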
# M14 = test: Antiproliferative activity against human M14 cells after 48 hrs; format: functional; conditions: M14, 48 h; how it was run: as §1
# SK-MEL-2 = test: Antiproliferative activity against human SKMEL2 cells after 48 hrs; format: functional; conditions: SK-MEL-2, 48 h; how it was run: as §1
# SK-MEL-28 = test: Antiproliferative activity against human SKMEL28 cells after 48 hrs; format: functional; conditions: SK-MEL-28, 48 h; how it was run: as §1
# UACC-257 = test: Antiproliferative activity against human UACC257 cells after 48 hrs; format: functional; conditions: UACC-257, 48 h
# How it was run: (§2)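 NCI 60-cell-line screen. Lines grown in RPMI 1640 with 5% fetal bovine serum and 2 mM L-glutamine, plated at 5,000–40,000 cells/well according to doubling time, left 24 h at 37 °C in 5% CO2. Drug stocks in DMSO at 400-fold the top final concentration. Five 10-fold dilutions, 10−4 to 10−8 M, incubated 48 h. Growth read spectrophotometrically as net protein; GI50 taken as 50% reduction.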
# UACC-62 = test: Antiproliferative activity against human UACC62 cells after 48 hrs; format: functional; conditions: UACC-62, 48 h; how it was run: as §2
# IGROV-1 = test: Antiproliferative activity against human IGROV1 cells after 48 hrs; format: functional; conditions: IGROV-1, 48 h; how it was run: as §1
# SK-OV-3 = test: Antiproliferative activity against human SKOV3 cells after 48 hrs; format: functional; conditions: SK-OV-3, 48 h; how it was run: as §1
# 786-0 = test: Antiproliferative activity against human 786-0 cells after 48 hrs; format: functional; conditions: 786-0, 48 h; how it was run: as §1
# A498 = test: Antiproliferative activity against human A498 cells after 48 hrs; format: functional; conditions: A498, 48 h; how it was run: as §1
# CAKI-1 = test: Antiproliferative activity against human CAKI1 cells after 48 hrs; format: functional; conditions: CAKI-1, 48 h; how it was run: as §1
# SN12C = test: Antiproliferative activity against human SN12C cells after 48 hrs; format: functional; how it was run: as §1
# TK-10 = test: Antiproliferative activity against human TK10 cells after 48 hrs; format: functional; conditions: TK-10, 48 h; how it was run: as §2
# UO-31 = test: Antiproliferative activity against human UO31 cells after 48 hrs; format: functional; conditions: UO-31, 48 h; how it was run: as §2
# PC-3 = test: Antiproliferative activity against human PC3 cells after 48 hrs; format: functional; conditions: PC-3, 48 h; how it was run: as §1
# DU-145 = test: Antiproliferative activity against human DU145 cells after 48 hrs; format: functional; conditions: DU-145, 48 h; how it was run: as §1
# [1] = Antiproliferative activity against human NCI-ADR-RES cells after 48 hrs; format: functional; how it was run: as §1
# MDA-MB-231 = test: Antiproliferative activity against human MDA-MB-231 cells after 48 hrs; format: functional; conditions: MDA-MB-231, 48 h; how it was run: as §1
# T47D = test: Antiproliferative activity against human T47D cells after 48 hrs; format: functional; how it was run: as §2
# HOP-62 = test: Antiproliferative activity against human HOP62 cells after 48 hrs; format: functional; conditions: HOP-62, 48 h; how it was run: as §1
# HOP-92 = test: Antiproliferative activity against human HOP92 cells after 48 hrs; format: functional; conditions: HOP-92, 48 h; how it was run: as §1
# NCI-H322M = test: Antiproliferative activity against human NCI-H322M cells after 48 hrs; format: functional; how it was run: as §1
# NCI-H460 = test: Antiproliferative activity against human NCI-H460 cells after 48 hrs; format: functional; conditions: NCI-H460, 48 h; how it was run: as §1
# HCT-15 = test: Antiproliferative activity against human HCT15 cells after 48 hrs; format: functional; conditions: Homo sapiens, HCT-15, 48 h; how it was run: as §1
# HT-29 = test: Antiproliferative activity against human HT29 cells after 48 hrs; format: functional; conditions: HT-29, 48 h; how it was run: as §1
# KM12 = test: Antiproliferative activity against human KM12 cells after 48 hrs; format: functional; conditions: Homo sapiens, KM12, 48 h; how it was run: as §1
# SF-295 = test: Antiproliferative activity against human SF295 cells after 48 hrs; format: functional; conditions: SF-295, 48 h; how it was run: as §1
# SNB-19 = test: Antiproliferative activity against human SNB19 cells after 48 hrs; format: functional; conditions: SNB-19, 48 h; how it was run: as §1
# [2] = Antiproliferative activity against human HL60(TB) cells after 48 hrs; format: functional, HL-60(TB); conditions: HL-60, 48 h
# How it was run: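 NCI 60-line panel screen: cells grown in RPMI 1640 with 5% fetal bovine serum and 2 mM L-glutamine, plated at 5,000–40,000 cells/well by doubling time, and preincubated 24 h at 37 °C in 5% CO2. Drugs were solubilised in DMSO at 400-fold the final maximum and tested at five 10-fold dilutions from 10−4 to 10−8 M for 48 h. Net protein was read spectrophotometrically, and the concentration giving 50% reduction was reported as log10 GI50.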
# MOLT-4 = test: Antiproliferative activity against human MOLT4 cells after 48 hrs; format: functional; conditions: MOLT-4, 48 h; how it was run: as §1
# [3] = read-out: Log LC50 (the source's name) (converted)
structure (smiles),measurement,setting,value
C[C@@H](NC(=O)CCCCCCCCCCCCCCC[n+]1ccccc1)[C@@H](O)c1ccccc1.[Br-],GI50,LOX IMVI,3.55 µM
same,LC50,LOX IMVI,51.3 µM
same,TGI,LOX IMVI; read-out: Log TGI (converted),13.5 µM
same,GI50,M14,3.39 µM
same,LC50,M14,8.32 µM
same,TGI,M14; read-out: Log TGI (converted),3.89 µM
same,GI50,SK-MEL-2,2.19 µM
same,TGI,SK-MEL-2; read-out: Log TGI (converted),4.37 µM
same,GI50,SK-MEL-28,1.7 µM
same,LC50,SK-MEL-28,5.75 µM
same,TGI,SK-MEL-28; read-out: Log TGI (converted),3.16 µM
same,GI50,UACC-257,1.58 µM
same,TGI,UACC-257; read-out: Log TGI (converted),3.39 µM
same,GI50,UACC-62,1.48 µM
same,LC50,UACC-62,5.75 µM
same,TGI,UACC-62; read-out: Log TGI (converted),2.88 µM
same,GI50,IGROV-1,1.62 µM
same,TGI,IGROV-1; read-out: Log TGI (converted),3.31 µM
same,GI50,SK-OV-3,3.09 µM
same,CC50,SK-OV-3; [3],60.3 µM
same,TGI,SK-OV-3; read-out: Log TGI (converted),13.5 µM
same,GI50,786-0,2.63 µM
same,CC50,786-0; [3],34.7 µM
same,TGI,786-0; read-out: Log TGI (converted),8.51 µM
same,GI50,A498,12.9 µM
same,CC50,A498; [3],61.7 µM
same,TGI,A498; read-out: Log TGI (converted),28.2 µM
same,GI50,CAKI-1,1.38 µM
same,CC50,CAKI-1; [3],66.1 µM
same,TGI,CAKI-1; read-out: Log TGI (converted),30.2 µM
same,GI50,SN12C,1.74 µM
same,LC50 (50% net cell kill),SN12C,7.76 µM
same,TGI,SN12C; read-out: Log TGI (converted),3.63 µM
same,GI50,TK-10,4.9 µM
same,CC50,TK-10; [3],40.7 µM
same,TGI,TK-10; read-out: Log TGI (converted),15.8 µM
same,GI50,UO-31,19.1 µM
same,LC50,UO-31,93.3 µM
same,TGI,UO-31; read-out: Log TGI (converted),41.7 µM
same,GI50,PC-3,1.38 µM
same,LC50,PC-3,15.1 µM
same,TGI,PC-3; read-out: Log TGI (converted),3.98 µM
same,GI50,DU-145,3.47 µM
same,CC50,DU-145; [3],49 µM
same,TGI,DU-145; read-out: Log TGI (converted),15.1 µM
same,GI50,[1],19.5 µM
same,LC50,[1],85.1 µM
same,TGI,[1]; read-out: Log TGI (converted),40.7 µM
same,GI50,MDA-MB-231,1.74 µM
same,LC50 (50% lethal concentration),MDA-MB-231,7.59 µM
same,TGI,MDA-MB-231; read-out: Log TGI (converted),3.63 µM
same,GI50,T47D,1.55 µM
same,CC50,T47D; [3],> 100 µM
same,TGI,T47D; read-out: Log TGI (converted),6.46 µM
same,GI50,HOP-62,2.69 µM
same,CC50,HOP-62; [3],38 µM
same,TGI,HOP-62; read-out: Log TGI (converted),8.91 µM
same,GI50,HOP-92,0.0407 µM
same,LC50,HOP-92,5.75 µM
same,TGI,HOP-92; read-out: Log TGI (converted),0.912 µM
same,GI50,NCI-H322M,11 µM
same,CC50,NCI-H322M; [3],49 µM
same,TGI,NCI-H322M; read-out: Log TGI (converted),22.9 µM
same,GI50,NCI-H460,2.95 µM
same,CC50,NCI-H460; [3],> 100 µM
same,TGI,NCI-H460; read-out: Log TGI (converted),11.5 µM
same,GI50,HCT-15,17.8 µM
same,LC50,HCT-15,58.9 µM
same,TGI,HCT-15; read-out: Log TGI (converted),32.4 µM
same,GI50,HT-29,1.58 µM
same,LC50,HT-29,7.59 µM
same,TGI,HT-29; read-out: Log TGI (converted),3.47 µM
same,GI50,KM12,1.74 µM
same,CC50,KM12; [3],5.75 µM
same,TGI,KM12; read-out: Log TGI (converted),3.16 µM
same,GI50,SF-295,8.32 µM
same,LC50,SF-295,63.1 µM
same,TGI,SF-295; read-out: Log TGI (converted),24 µM
same,GI50,SNB-19,1.58 µM
same,TGI,SNB-19; read-out: Log TGI (converted),3.09 µM
same,GI50,[2],1.12 µM
same,LC50,[2],> 100 µM
same,TGI,[2]; read-out: Log TGI (converted),3.72 µM
same,GI50,MOLT-4,2.51 µM
same,LC50,MOLT-4,100 µM
same,TGI,MOLT-4; read-out: Log TGI (converted),6.46 µM
